Assay results as given in ChEMBL document CHEMBL4715813, “Allicin-inspired pyridyl disulfides as antimicrobial agents for multidrug-resistant Staphylococcus aureus” (Eur J Med Chem, 2018).
≈ marks a conversion by molar mass, not a printed value. Calls of active or inactive are those of the source. The rule behind the calls is not given here.

Assays:
Staphylococcus aureus [1] = experiment: Induction of intracellular oxidant species generation in Staphylococcus aureus ATCC 25923 after 1 hr by colorimetric based NBT assay; type: functional, organism-based
In short: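 Cells at OD600 1.5 in HBSS mixed with 1 mg/mL aqueous NBT and agent (added from 2 mM stock) or DMSO/water, shaken for 1 h at 37 °C. Stopped with 0.1 M HCl and centrifuged; pellet formazan solubilized in DMSO/KOH/HBSS and read at OD560.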

Staphylococcus aureus [2] = experiment: Induction of intracellular oxidant species generation in Staphylococcus aureus ATCC 25923 by DCFH-DA dye based fluorescence assay; type: functional, organism-based
In short: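 OD600 1.5 suspension of S. aureus […] in HBSS given agent (from 2 or 10 mM stock), DMSO or water, then DCFH diacetate from a 100 μM stock in DMSO. Intracellular oxidation read by fluorescence (ex 485, em 535 nm).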

Staphylococcus aureus [3] = experiment: Antibacterial activity against hospital acquired methicillin-resistant Staphylococcus aureus ATCC 43300 assessed as zone of inhibition by disc diffusion method; type: functional
Staphylococcus aureus [4] = experiment: Antibacterial activity against community acquired methicillin-resistant Staphylococcus aureus BAA 1747 assessed as zone of inhibition by disc diffusion method; type: functional
Enterococcus faecalis = experiment: Antibacterial activity against vancomycin-susceptible Enterococcus faecalis ATCC 29212 assessed as zone of inhibition by disc diffusion method; type: functional
[5] = test system: Staphylococcus epidermidis; experiment: Antibacterial activity against Staphylococcus epidermidis ATCC 14990 assessed as zone of inhibition by disc diffusion method; type: functional
Staphylococcus aureus [6] = experiment: Antibacterial activity against heterogeneous vancomycin-intermediate resistant Staphylococcus aureus Mu3 ATCC 700698 assessed as zone of inhibition by disc diffusion method; type: functional
Staphylococcus aureus [7] = experiment: Antibacterial activity against linezolid-resistant Staphylococcus aureus assessed as bacterial growth inhibition incubated for 20 hrs by broth dilution method; type: functional
In short: (§1)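 Broth microdilution: 0.5 McFarland suspension from an overnight culture, diluted 1:100 in cation-adjusted Mueller Hinton broth (CAMHB), given serial dilutions of test agent for 20 h at 37 °C. MIC is the lowest concentration with no visible growth.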

Escherichia coli = experiment: Antibacterial activity against beta-lactam resistant Escherichia coli BAA 2326 assessed as zone of inhibition by disc diffusion method; type: functional
Staphylococcus aureus [8] = experiment: Antibacterial activity against vancomycin-intermediate resistant Staphylococcus aureus Mu50 ATCC 700699 assessed as bacterial growth inhibition incubated for 20 hrs by broth dilution method; type: functional; in short: as §1
Staphylococcus aureus [9] = experiment: Antibacterial activity against vancomycin-intermediate resistant Staphylococcus aureus Mu50 ATCC 700699 assessed as zone of inhibition by disc diffusion method; type: functional
Staphylococcus aureus [10] = experiment: Antibacterial activity against methicillin-susceptible Staphylococcus aureus ATCC 25923 assessed as bacterial growth inhibition incubated for 20 hrs by broth dilution method; type: functional; in short: as §1
Staphylococcus aureus [11] = experiment: Antibacterial activity against vancomycin-resistant Staphylococcus aureus HIP11714 assessed as inhibition of bacterial growth incubated for 20 hrs by broth microdilution method; type: functional; details: HIP11714, 20 h; in short: as §1
Staphylococcus aureus [12] = experiment: Antibacterial activity against methicillin-resistant Staphylococcus aureus ATCC 43300 assessed as bacterial growth inhibition incubated for 20 hrs by broth dilution method; type: functional; in short: as §1
Bacillus anthracis = experiment: Antibacterial activity against Bacillus anthracis Sterne 34F2 assessed as zone of inhibition by disc diffusion method; type: functional
Staphylococcus aureus [13] = experiment: Antibacterial activity against vancomycin-intermediate Staphylococcus aureus clinical isolate 12 assessed as bacterial growth inhibition after 20 hrs by broth microdilution assay; type: functional; in short: as §1
Enterococcus faecium = experiment: Antibacterial activity against vancomycin-resistant Enterococcus faecium ATCC 700221 assessed as zone of inhibition by disc diffusion method; type: functional
Staphylococcus aureus [14] = experiment: Antibacterial activity against vancomycin-resistant Staphylococcus aureus HIP11714 assessed as zone of inhibition by disc diffusion method; type: functional
Pseudomonas aeruginosa = experiment: Antibacterial activity against Pseudomonas aeruginosa ATCC 15422 assessed as zone of inhibition by disc diffusion method; type: functional
Klebsiella pneumoniae = experiment: Antibacterial activity against multidrug-resistant Klebsiella pneumoniae ATCC 700603 assessed as zone of inhibition by disc diffusion method; type: functional
Staphylococcus aureus [15] = experiment: Antibacterial activity against methicillin-susceptible Staphylococcus aureus ATCC 25923 assessed as zone of inhibition by disc diffusion method; type: functional
Acinetobacter baumannii [16] = experiment: Antibacterial activity against Acinetobacter baumannii ATCC 19606 assessed as zone of inhibition by disc diffusion method; type: functional
Acinetobacter baumannii [17] = experiment: Antibacterial activity against multidrug-resistant Acinetobacter baumannii BAA 1605 assessed as zone of inhibition by disc diffusion method; type: functional
Staphylococcus aureus [18] = experiment: Antibacterial activity against heterogeneous vancomycin-intermediate Staphylococcus aureus Mu3 ATCC 700698 assessed as bacterial growth inhibition incubated for 20 hrs by broth dilution method; type: functional; in short: as §1
Enterobacter cloacae = experiment: Antibacterial activity against Enterobacter cloacae ATCC 23355 assessed as zone of inhibition by disc diffusion method; type: functional
Staphylococcus aureus [19] = experiment: Antibacterial activity against vancomycin-resistant Staphylococcus aureus clinical isolate 10 assessed as bacterial growth inhibition after 20 hrs by broth microdilution assay; type: functional; in short: as §1
Staphylococcus aureus [20] = experiment: Antibacterial activity against methicillin-susceptible Staphylococcus aureus ATCC 25923 in presence of 5% v/v serum; type: functional
Staphylococcus aureus [21] = experiment: Bactericidal activity against vancomycin-intermediate resistant Staphylococcus aureus Mu50 ATCC 700699 assessed as bacterial killing incubated for over night; type: functional
In short: (§2)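 For MBC, 5 μL from each well was spotted on agar and incubated overnight; MBC is the lowest concentration with no visible growth. Ratio taken as MBC over MIC.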

Staphylococcus aureus [22] = experiment: Bactericidal activity against heterogeneous vancomycin-intermediate Staphylococcus aureus Mu3 ATCC 700698 assessed as bacterial killing incubated for over night; type: functional; in short: as §2
Staphylococcus aureus [23] = experiment: Ratio of MBC to MIC against heterogeneous vancomycin-intermediate Staphylococcus aureus Mu3 ATCC 700698; type: functional; in short: as §2
Staphylococcus aureus [24] = experiment: Antibacterial activity against methicillin-susceptible Staphylococcus aureus ATCC 25923 in presence of 10% v/v serum; type: functional
Staphylococcus aureus [25] = experiment: Antibacterial activity against methicillin-susceptible Staphylococcus aureus ATCC 25923 in presence of 0.05% v/v albumin; type: functional
Staphylococcus aureus [26] = experiment: Ration of MBC to MIC against Vancomycin-resistant Staphylococcus aureus HIP11714; type: functional; in short: as §2
Staphylococcus aureus [27] = experiment: Bactericidal activity against methicillin-resistant Staphylococcus aureus ATCC 43300 assessed as bacterial killing incubated for over night; type: functional; in short: as §2
Staphylococcus aureus [28] = experiment: Bactericidal activity against methicillin-susceptible Staphylococcus aureus ATCC 25923 assessed as bacterial killing incubated for over night; type: functional
In short: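 5 μL from each well was spotted on agar and incubated overnight. MBC was taken as the lowest concentration with no visible growth.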

Staphylococcus aureus [29] = experiment: Bactericidal activity against Vancomycin-resistant Staphylococcus aureus HIP11714 assessed as bacterial killing incubated for over night; type: functional; in short: as §2
Staphylococcus aureus [30] = experiment: Antibacterial activity against methicillin-susceptible Staphylococcus aureus ATCC 25923 in presence of glutathione; type: functional
In short: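 Broth microdilution MIC: a 0.5 McFarland suspension from overnight culture was diluted 1:100 in cation-adjusted Mueller Hinton broth supplemented with glutathione 100 μM. It was exposed to serial dilutions for 20 h at 37 °C. MIC was taken as the lowest concentration with no visible growth.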

Staphylococcus aureus [31] = experiment: Ratio of MBC to MIC against methicillin-resistant Staphylococcus aureus ATCC 43300; type: functional; in short: as §2
Staphylococcus aureus [32] = experiment: Ratio of MBC to MIC against vancomycin-intermediate resistant Staphylococcus aureus Mu50 ATCC 700699; type: functional; in short: as §2
Staphylococcus aureus [33] = experiment: Ratio of MBC to MIC against methicillin-susceptible Staphylococcus aureus ATCC 25923; type: functional; in short: as §2

`Oc1cc(Cl)ccc1Oc1ccc(Cl)cc1Cl` was tested, and the Activity (Staphylococcus aureus [1]) was “Active” and the Activity (Staphylococcus aureus [2]) was “Active”.
For `CCCCCCSSc1ccccn1`, the “diameter of the inhibition zone (DIZ)” value (Staphylococcus aureus [3]) was 49 mm, the “diameter of the inhibition zone (DIZ)” value (Staphylococcus aureus [4]) was 40 mm and the “diameter of the inhibition zone (DIZ)” value (Enterococcus faecalis) was 20 mm. For the same molecule, the “diameter of the inhibition zone (DIZ)” value [5] was greater than 50 mm, the “diameter of the inhibition zone (DIZ)” value (Staphylococcus aureus [6]) was 45 mm and the MIC (Staphylococcus aureus [7]) was 50 µM (≈ 11.4 µg/mL). For the same molecule, the “diameter of the inhibition zone (DIZ)” value (Escherichia coli) was 0 mm, the MIC (Staphylococcus aureus [8]) was 25 µM (≈ 5.68 µg/mL) and the “diameter of the inhibition zone (DIZ)” value (Staphylococcus aureus [9]) was greater than 50 mm. It also gave an MIC (Staphylococcus aureus [10]) of 25 µM (≈ 5.68 µg/mL), an MIC (Staphylococcus aureus [11]) of 50 µM (≈ 11.4 µg/mL) and an MIC (Staphylococcus aureus [12]) of 50 µM (≈ 11.4 µg/mL). The “diameter of the inhibition zone (DIZ)” value (Bacillus anthracis) was greater than 50 mm, the MIC50 (Staphylococcus aureus [13]) was 50 µM (≈ 11.4 µg/mL) and the MIC90 (Staphylococcus aureus [13]) was 50 µM (≈ 11.4 µg/mL). The “diameter of the inhibition zone (DIZ)” value (Enterococcus faecium) was 13 mm, the “diameter of the inhibition zone (DIZ)” value (Staphylococcus aureus [14]) was 46 mm and the “diameter of the inhibition zone (DIZ)” value (Pseudomonas aeruginosa) was 0 mm. For the same molecule, the “diameter of the inhibition zone (DIZ)” value (Klebsiella pneumoniae) was 0 mm, the “diameter of the inhibition zone (DIZ)” value (Staphylococcus aureus [15]) was 47 mm and the “diameter of the inhibition zone (DIZ)” value (Acinetobacter baumannii [16]) was 0 mm. For the same molecule, the “diameter of the inhibition zone (DIZ)” value (Acinetobacter baumannii [17]) was 0 mm, the MIC (Staphylococcus aureus [18]) was 50 µM (≈ 11.4 µg/mL) and the “diameter of the inhibition zone (DIZ)” value (Enterobacter cloacae) was 8 mm. It also gave an MIC50 (Staphylococcus aureus [19]) of 50 µM (≈ 11.4 µg/mL) and an MIC90 (Staphylococcus aureus [19]) of 50 µM (≈ 11.4 µg/mL).
For `CCCCCCCSSc1ccccn1`, the “diameter of the inhibition zone (DIZ)” value (Staphylococcus aureus [3]) was 46 mm, the MIC (Staphylococcus aureus [20]) was 25 µM and the MBC (Staphylococcus aureus [21]) was 25 µM (≈ 6.04 µg/mL). The “diameter of the inhibition zone (DIZ)” value (Enterococcus faecalis) was 10 mm, the “diameter of the inhibition zone (DIZ)” value [5] was greater than 50 mm and the MBC (Staphylococcus aureus [22]) was greater than 50 µM. For the same molecule, the Ratio (Staphylococcus aureus [23]) was greater than 4, the MIC (Staphylococcus aureus [7]) was 25 µM (≈ 6.04 µg/mL) and the “diameter of the inhibition zone (DIZ)” value (Escherichia coli) was 0 mm. For the same molecule, the MIC (Staphylococcus aureus [24]) was 25 µM, the MIC (Staphylococcus aureus [8]) was 3.13 µM (≈ 0.756 µg/mL) and the MIC (Staphylococcus aureus [25]) was 12.5 µM. For the same molecule, the Ratio (Staphylococcus aureus [26]) was greater than 8, the MBC (Staphylococcus aureus [27]) was greater than 50 µM and the MIC (Staphylococcus aureus [10]) was 12.5 µM (≈ 3.02 µg/mL). For the same molecule, the MIC (Staphylococcus aureus [11]) was 6.25 µM (≈ 1.51 µg/mL), the MIC (Staphylococcus aureus [12]) was 6.25 µM (≈ 1.51 µg/mL) and the “diameter of the inhibition zone (DIZ)” value (Bacillus anthracis) was 50 mm. For the same molecule, the MIC50 (Staphylococcus aureus [13]) was 12.5 µM (≈ 3.02 µg/mL), the MIC90 (Staphylococcus aureus [13]) was 12.5 µM (≈ 3.02 µg/mL) and the “diameter of the inhibition zone (DIZ)” value (Enterococcus faecium) was 10 mm. It also gave an MBC (Staphylococcus aureus [28]) greater than 50 µM, an MBC (Staphylococcus aureus [29]) greater than 50 µM and an MIC (Staphylococcus aureus [30]) of 50 µM. For the same molecule, the “diameter of the inhibition zone (DIZ)” value (Pseudomonas aeruginosa) was 0 mm, the Ratio (Staphylococcus aureus [31]) was greater than 8 and the “diameter of the inhibition zone (DIZ)” value (Klebsiella pneumoniae) was 0 mm. For the same molecule, the “diameter of the inhibition zone (DIZ)” value (Staphylococcus aureus [15]) was greater than 50 mm, the “diameter of the inhibition zone (DIZ)” value (Acinetobacter baumannii [16]) was 0 mm and the “diameter of the inhibition zone (DIZ)” value (Acinetobacter baumannii [17]) was 0 mm. For the same molecule, the MIC (Staphylococcus aureus [18]) was 12.5 µM (≈ 3.02 µg/mL), the “diameter of the inhibition zone (DIZ)” value (Enterobacter cloacae) was 0 mm and the Ratio (Staphylococcus aureus [32]) was 8. It also gave an MIC50 (Staphylococcus aureus [19]) of 6.25 µM (≈ 1.51 µg/mL), an MIC90 (Staphylococcus aureus [19]) of 12.5 µM (≈ 3.02 µg/mL) and a Ratio (Staphylococcus aureus [33]) greater than 4.
